High-throughput results: PubChem BioAssay, The Scripps Research Institute Molecular Screening Center
Hits are enriched below; roughly 1.8% of the tested compounds scored in any of these assays.
M4 antag – human M4 muscarinic receptor antagonists, primary screen, CHO cells, Fluo-8 calcium fluorescence | Muscarinic acetylcholine receptor M4 (Homo sapiens), P08173 | CHO-hM4 cells, ACh EC80 | inhibition, % at 3 µM | hit rate 0.73% among 360,000;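 active = inhibition above its plate's cutoff, the mean inhibition of sample wells plus 3 SD, cut at about 27% in these data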;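 note: 0% = acetylcholine EC80 with DMSO and 100% = DMSO without agonist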
Target sequence (P08173 whole entry, looked up): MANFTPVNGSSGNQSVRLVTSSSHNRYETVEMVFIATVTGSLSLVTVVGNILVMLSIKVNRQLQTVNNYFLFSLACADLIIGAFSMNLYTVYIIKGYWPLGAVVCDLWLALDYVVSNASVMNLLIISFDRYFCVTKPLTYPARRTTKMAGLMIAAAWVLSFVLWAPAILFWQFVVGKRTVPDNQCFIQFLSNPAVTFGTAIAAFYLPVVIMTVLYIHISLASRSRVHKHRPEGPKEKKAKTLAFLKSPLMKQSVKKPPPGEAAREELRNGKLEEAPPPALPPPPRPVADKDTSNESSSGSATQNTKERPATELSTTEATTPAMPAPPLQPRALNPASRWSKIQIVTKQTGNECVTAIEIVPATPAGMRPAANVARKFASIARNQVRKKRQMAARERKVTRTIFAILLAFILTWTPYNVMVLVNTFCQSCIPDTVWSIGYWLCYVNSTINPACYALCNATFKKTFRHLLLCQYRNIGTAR
CHRM5 agonist – human M5 muscarinic receptor agonists, primary screen, CHO-K1 cells, Fluo-8 calcium fluorescence; Muscarinic acetylcholine receptor M5 (Homo sapiens), P08912; CHO-K1 hM5 cells; 0% DMSO wells, 100% maximal acetylcholine response; activation, % at 3 µM; hit rate 0.19% among 360,000; AID 624037, 2012;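 active = activation above the run's mean over test compounds plus 3 SD, cut at about 23% in these data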;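 note: signal is peak over basal fluorescence ratio across the kinetic read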
M5 antag – human M5 muscarinic receptor antagonists, primary screen, CHO cells, Fluo-8 calcium fluorescence; inhibition, % at 3 µM; hit rate 0.59% among 360,000; CHO-hM5 cells, ACh EC80; AID 624040, 2012;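 active = inhibition above a per-plate cutoff, the mean of that plate's test compounds plus 3 SD, cut at about 27% in these data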;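 note: 0% = acetylcholine EC80 with DMSO and 100% = DMSO without agonist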
CHRM5 PAM – human M5 muscarinic receptor positive allosteric modulators, primary screen, CHO-K1 cells, Fluo-8 calcium fluorescence; CHO-K1 hM5, ACh EC20 PAM; 0% = ACh EC20, 100% = ACh EC100; hit rate 0.3% among 360,000; activation, % at 3 µM; Muscarinic acetylcholine receptor M5 (Homo sapiens), P08912;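 active = activation above the run cutoff, the mean activation of all test compounds plus 3 SD, cut at about 18% in these data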
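system = human M5 receptor in CHO-K1 cells | reagent = EC20 acetylcholine as agonist stimulus | compound dosing = single-point, 3 µM nominal | incubation = Fluo-8 loading 80 min at 37 °C plus 30 min room temperature | detection = Fluo-8 calcium dye fluorescence, kinetic read | benchmarks = low control EC20 acetylcholine (0%), high control EC100 acetylcholine (100%)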
M4 PAM – human M4 muscarinic receptor positive allosteric modulators, primary screen, CHO-K1 cells, Fluo-8 calcium fluorescence | CHO-K1 hM4/Gqi5, ACh EC20; 0% = ACh EC20, 100% = maximal ACh | activation, % at 3 µM | hit rate 0.4% among 360,000 | AID 624126, 2012;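 active = activation above its plate's cutoff, the mean activation of sample wells plus 3 SD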
M4 ag – human M4 muscarinic receptor agonists, primary screen, CHO-K1 cells, Fluo-8 calcium fluorescence | Muscarinic acetylcholine receptor M4 (Homo sapiens), P08173 | CHO-K1 hM4/Gqi5; vehicle 0%, full acetylcholine response 100% | activation, % at 3 µM | hit rate 0.14% among 360,000;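 active = activation above the run mean over all test wells plus 3 SD, cut at about 32% in these data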;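 note: peak over basal fluorescence ratio per well then scaled between controls; 0% = DMSO wells and 100% = acetylcholine at EC100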
Numbers without * were called inactive.

SMILES | M4 antag | CHRM5 agonist | M5 antag | CHRM5 PAM | M4 PAM | M4 ag
O=c1cc(C(F)(F)F)c2cc3c4c(c2o1)CCCN4CCC3 | 45* | 71* | 52* | -16 | -16 | 86*
Cc1cc2c(C(C)C)c(O)c(O)c(C=O)c2c(O)c1-c1c(C)cc2c(C(C)C)c(O)c(O)c(C=O)c2c1O | 4 | -1 | -2 | -6 | -3 | 0
O=C(c1cccc(Cl)c1)C1CCCN(Cc2cccc3cnccc23)C1 (stereo unspecified) | 12 | -8 | 17 | -21 | -20 | 5
O=C1NCN(c2ccccc2)C12CCN(C(c1ccccc1)c1nnnn1C1CCCC1)CC2 (stereo unspecified) | -1 | 4 | -5 | -5 | 4 | 2
Clc1ccc(OCC#CCN2CCCC2)cc1 | 2 | -10 | 31* | -17 | -22 | 2
Cc1[nH]c2ccccc2c1CCN | -6 | -3 | 9 | 19* | 1 | 2
C[C@]12C[C@H](O)[C@@H](O)CC1=CCC1C2CC[C@@]2(C)C1CC[C@@H]2O (stereo partly specified) | 5 | 4 | 12 | -3 | -2 | 2
O=C(Cc1ccccc1)N1CCN(Cc2ccc(Cl)cc2)CC1 | -8 | 1 | -27 | 22* | 8 | 2
O=[N+]([O-])c1ccc(N2CCCCCC2)c2nonc12 | 38* | 545* | 58* | -34 | -19 | 144*
CCn1ccnc1CN1CCCC(C(=O)c2cccc(C(F)(F)F)c2)C1 (stereo unspecified) | 47* | -9 | 1 | -11 | -20 | 3
COc1ccc2[nH]c(C)c(CCNCc3cc(OC)c4c(c3)OCO4)c2c1 | -1 | 4 | 17 | -3 | 16 | 3
Cc1nn(CC(C)C)c(Cl)c1C(=O)NC1CCC(C)CC1 (stereo unspecified) | 2 | -2 | 5 | 2 | -3 | 0
CC[N+]12CCC(CC1)C(C(O)(c1ccccc1)c1ccccc1)C2 (stereo unspecified) | 72* | -18 | 86* | -32 | -44 | 0
COc1ccc(-[n+]2c(-c3ccccc3)cc(-c3ccc(C)cc3)cc2-c2ccccc2)cc1 | 82* | -24 | 81* | -34 | -20 | 7
CCOc1cccc(=NC2CCCCC2)c2c(C)n(C)c(C)c12 | -19 | 5 | 1 | -6 | -2 | 1
Cc1nc(SCc2c(Cl)cccc2Cl)nc(OC(=O)N(C)C)c1C | 6 | 0 | 0 | 2 | 34* | 3
CC1CCC(NCCc2ccc3c(c2)OCO3)CC1 (stereo unspecified) | 32* | -6 | -2 | -12 | -12 | 2
Cc1cc(C=O)c(C)n1CC1CCCO1 (stereo unspecified) | -9 | -7 | -11 | 18* | 4 | 1
COc1ccc(OC)c(CN2CCN(C(=O)Cc3ccccc3)CC2)c1 | -5 | -3 | 3 | 1 | -2 | 1
CN1CCCC(C(O)(c2ccccc2)c2ccccc2)C1 (stereo unspecified) | -11 | -20 | -2 | -14 | -18 | 1
COC(=O)C1=C(C)NC(=S)NC1c1ccc(N(CCCl)CCCl)cc1Cl (stereo unspecified) | -6 | 9 | -28 | 18* | 9 | -1
C[N+]12CCC(CC1)C(C(O)(c1cccc(Cl)c1)c1cccc(Cl)c1)C2 (stereo unspecified) | 87* | -20 | 74* | -30 | -15 | 0
CCOc1ccc(-c2c(C)n(-c3ccc(OCC)cc3)c3[n+]2CCCCC3)cc1 | 21 | -4 | 35* | -30 | -37 | 12
O=C1/C(=C/c2ccccc2Cl)N2CCC1CC2 | -2 | -3 | 14 | -4 | -1 | -1
Brc1ccc(-[n+]2c(-c3ccccc3)cc(-c3ccccc3)cc2-c2ccccc2)cc1 | 40* | -9 | 25 | -41 | -12 | 2
SMILES | M4 antag | CHRM5 agonist | M5 antag | CHRM5 PAM | M4 PAM | M4 ag
CC(=O)Nc1ccc(S(=O)(=O)N2Cc3ccccc3-n3nncc3C2)cc1 | -17 | 1 | -15 | 4 | 4 | 1
O=c1[nH]c2ccccc2n1C1CCN(C(c2ccccc2)c2nnnn2-c2ccc3c(c2)OCCO3)CC1 (stereo unspecified) | 34* | 2 | 15 | -15 | -6 | 21
O=C(CCCN1CCC(n2c(=O)[nH]c3ccccc32)CC1)c1ccc(F)cc1 | 27* | 1 | 10 | -14 | -17 | 5
CCN1C[C@]2(COC)CC[C@H](O)[C@]34C1[C@](O)([C@@H](OC)[C@H]23)[C@@]1(O)C[C@H](OC)[C@H]2C[C@@H]4[C@@H]1[C@H]2OC | 1 | 1 | -2 | -1 | -4 | 0
CN1CCc2cccc(Cl)c2CC1 | 8 | -2 | 6 | -7 | 0 | 0
Cc1ccc(C(O)(c2ccc(C)c(C)c2)C2CN3CCC2CC3)cc1C (stereo unspecified) | 0 | -5 | 14 | -9 | -2 | 4
CN1/C(=C\C=C2C(=O)NC(=S)NC2=O)C(C)(C)c2ccccc21 | 15 | 104* | 22 | -24 | -14 | 23
CN1[C@@H]2CC[C@H]1CC(OC1c3ccccc3CCc3ccccc31)C2 (stereo partly specified) | 100* | -1 | 99* | -19 | -19 | 6
CN(C)CCSC1c2ccccc2CSc2ccccc21 (stereo unspecified) | 98* | -21 | 99* | -32 | -17 | 5
C[C@]12CCC(=O)C=C1CCC1C2CC[C@@]2(C)C1CC[C@]2(C)O (stereo partly specified) | 1 | 0 | 18 | -11 | -6 | 6
O=C1NCN(c2ccccc2)C12CCN(C(c1ccnc3ccccc13)c1nnnn1C1CCCC1)CC2 (stereo unspecified) | -15 | 0 | 1 | -6 | -10 | 6
CN1C(=O)CCC2(C)C1=CCC1C2CCC2(C)C1CCC2(C)O (stereo unspecified) | -4 | 4 | -7 | 18* | 13 | 2
c1cc2c(cc1CCNC1C3CC4CC(C3)CC1C4)OCO2 (stereo unspecified) | 23 | -6 | 3 | -11 | -9 | 3
O=[N+]([O-])c1cccc(CN2CCN(Cc3ccc(Br)cc3)CC2)c1 | 9 | -10 | 2 | -15 | -17 | 0
COC(=O)NC(=C(Cl)Cl)P(=O)(c1ccccc1)c1ccccc1 | 3 | 2 | -17 | 16 | 31* | 1
